The values below come from ChEMBL document CHEMBL1149639, “Anti-tumor agents 255: novel glycyrrhetinic acid-dehydrozingerone conjugates as cytotoxic agents” (2007).

Each structure is given as a SMILES string. The source made the active and inactive calls. No cut-off for these calls is given here.

The test system of one experiment is 1A9. Kind of experiment: Cytotoxicity against human 1A9 cells. The experiment is classed as functional. Particulars: read-out: ED50 (the source's name). The method in brief: (§1)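 Sulforhodamine B assay after Rubinstein et al. Cells grown at 37 °C, humidified 5% CO2, in RPMI-1640 with 10% (v/v) FBS and 100 μg/mL kanamycin. Seeding density set per line to give final A562 of 1-2.5. Stocks in DMSO, final DMSO <1% (v/v). Two-day drug exposure, absorbance at 562 nm. ED50 (50% absorbance reduction vs untreated) interpolated from dose-response. Tests in duplicate.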
Consider `CCOc1cccc(/C=C/C(C)=O)c1OC(=O)[C@@]1(C)CC[C@]2(C)CC[C@]3(C)C(=CC(=O)[C@@H]4[C@@]5(C)CC[C@H](O)C(C)(C)[C@@H]5CC[C@]43C)[C@@H]2C1`, for which the EC50 was determined as 1.8 µM.

On to `COc1ccc(/C=C/C(C)=O)cc1OC(=O)[C@@]1(C)CC[C@]2(C)CC[C@]3(C)C(=CC(=O)[C@@H]4[C@@]5(C)CC[C@H](O)C(C)(C)[C@@H]5CC[C@]43C)[C@@H]2C1`, for which the EC50 was 1.6 µM.

`COc1cc(/C=C/C(=O)c2ccccc2)ccc1OC(=O)[C@@]1(C)CC[C@]2(C)CC[C@]3(C)C(=CC(=O)[C@@H]4[C@@]5(C)CC[C@H](O)C(C)(C)[C@@H]5CC[C@]43C)[C@@H]2C1`: the EC50 was more than 14 µM.

As to `COc1cc(/C=C/C(C)=O)ccc1O` [DEHYDROZINGERONE], the EC50 was 33.9 µM.

For the next experiment, the system named is HCT-8. Kind of experiment: Cytotoxicity against human HCT8 cells. The experiment is classed as functional. As to conditions: read-out: ED50 (the source's name). A digest of the protocol: as §1
For `CCOc1cccc(/C=C/C(C)=O)c1OC(=O)[C@@]1(C)CC[C@]2(C)CC[C@]3(C)C(=CC(=O)[C@@H]4[C@@]5(C)CC[C@H](O)C(C)(C)[C@@H]5CC[C@]43C)[C@@H]2C1`, the EC50 is 4.9 µM.

In the case of `COc1ccc(/C=C/C(C)=O)cc1OC(=O)[C@@]1(C)CC[C@]2(C)CC[C@]3(C)C(=CC(=O)[C@@H]4[C@@]5(C)CC[C@H](O)C(C)(C)[C@@H]5CC[C@]43C)[C@@H]2C1`, the EC50 amounted to 2 µM.

With `COc1cc(/C=C/C(=O)c2ccccc2)ccc1OC(=O)[C@@]1(C)CC[C@]2(C)CC[C@]3(C)C(=CC(=O)[C@@H]4[C@@]5(C)CC[C@H](O)C(C)(C)[C@@H]5CC[C@]43C)[C@@H]2C1`, the EC50 is more than 14 µM.

With `COc1cc(/C=C/C(C)=O)ccc1O` [DEHYDROZINGERONE], the EC50 is more than 52 µM.

For another experiment, the system named is DU-145. The experiment is described as follows: Cytotoxicity against human DU145 cells. The experiment is classed as functional. Particulars: read-out: ED50 (the source's name). A digest of the protocol:
as §1
Take `CCOc1cccc(/C=C/C(C)=O)c1OC(=O)[C@@]1(C)CC[C@]2(C)CC[C@]3(C)C(=CC(=O)[C@@H]4[C@@]5(C)CC[C@H](O)C(C)(C)[C@@H]5CC[C@]43C)[C@@H]2C1`: the EC50 was more than 15 µM.

`COc1ccc(/C=C/C(C)=O)cc1OC(=O)[C@@]1(C)CC[C@]2(C)CC[C@]3(C)C(=CC(=O)[C@@H]4[C@@]5(C)CC[C@H](O)C(C)(C)[C@@H]5CC[C@]43C)[C@@H]2C1`: the EC50 was determined as 9.9 µM.

Regarding `COc1cc(/C=C/C(=O)c2ccccc2)ccc1OC(=O)[C@@]1(C)CC[C@]2(C)CC[C@]3(C)C(=CC(=O)[C@@H]4[C@@]5(C)CC[C@H](O)C(C)(C)[C@@H]5CC[C@]43C)[C@@H]2C1`, the EC50 was more than 14 µM.

`COc1cc(/C=C/C(C)=O)ccc1O` [DEHYDROZINGERONE]: the EC50 was more than 52 µM.

The test system of another experiment is KB. The experiment is described as follows: Cytotoxicity against human KB cells. It is filed as functional.
Settings: not given
A digest of the protocol:
as §1
In the case of `COc1cc(/C=C/C(=O)c2ccccc2)ccc1OC(=O)[C@@]1(C)CC[C@]2(C)CC[C@]3(C)C(=CC(=O)[C@@H]4[C@@]5(C)CC[C@H](O)C(C)(C)[C@@H]5CC[C@]43C)[C@@H]2C1`, the outcome was inactive.

With `COc1cc(/C=C/C(C)=O)ccc1O` [DEHYDROZINGERONE], the outcome was inactive.

The same experiment, now with this note: read-out: ED50 (the source's name).
As for `CCOc1cccc(/C=C/C(C)=O)c1OC(=O)[C@@]1(C)CC[C@]2(C)CC[C@]3(C)C(=CC(=O)[C@@H]4[C@@]5(C)CC[C@H](O)C(C)(C)[C@@H]5CC[C@]43C)[C@@H]2C1`, the EC50 is 2.9 µM.

Take `COc1ccc(/C=C/C(C)=O)cc1OC(=O)[C@@]1(C)CC[C@]2(C)CC[C@]3(C)C(=CC(=O)[C@@H]4[C@@]5(C)CC[C@H](O)C(C)(C)[C@@H]5CC[C@]43C)[C@@H]2C1`: the EC50 is 0.9 µM.

A further experiment has as its system A549. The experiment is described as follows: Cytotoxicity against human A549 cells. It is filed as functional. As to conditions: read-out: ED50 (the source's name). The method in brief: as §1
`CCOc1cccc(/C=C/C(C)=O)c1OC(=O)[C@@]1(C)CC[C@]2(C)CC[C@]3(C)C(=CC(=O)[C@@H]4[C@@]5(C)CC[C@H](O)C(C)(C)[C@@H]5CC[C@]43C)[C@@H]2C1`: the EC50 stood at 3 µM.

Consider `COc1ccc(/C=C/C(C)=O)cc1OC(=O)[C@@]1(C)CC[C@]2(C)CC[C@]3(C)C(=CC(=O)[C@@H]4[C@@]5(C)CC[C@H](O)C(C)(C)[C@@H]5CC[C@]43C)[C@@H]2C1`, for which the EC50 was 2.8 µM.

Regarding `COc1cc(/C=C/C(=O)c2ccccc2)ccc1OC(=O)[C@@]1(C)CC[C@]2(C)CC[C@]3(C)C(=CC(=O)[C@@H]4[C@@]5(C)CC[C@H](O)C(C)(C)[C@@H]5CC[C@]43C)[C@@H]2C1`, the EC50 was more than 14 µM.

Turning to `COc1cc(/C=C/C(C)=O)ccc1O` [DEHYDROZINGERONE], the EC50 is more than 52 µM.

For another experiment, the system named is KB-VIN. Kind of experiment: Cytotoxicity against human KB-VIN cells by sulforhodamine B assay. It is filed as functional.
Settings: not given
A digest of the protocol:
as §1
For orientation: The SRB assay estimates cell density from bound dye.
For `COc1cc(/C=C/C(C)=O)ccc1O` [DEHYDROZINGERONE], the result was inactive.

The next experiment deals with LNCaP. The experiment is described as follows: Cytotoxicity against human LN-Cap cells. The experiment is classed as functional. Particulars: read-out: ED50 (the source's name). A digest of the protocol:
as §1
For `CCOc1cccc(/C=C/C(C)=O)c1OC(=O)[C@@]1(C)CC[C@]2(C)CC[C@]3(C)C(=CC(=O)[C@@H]4[C@@]5(C)CC[C@H](O)C(C)(C)[C@@H]5CC[C@]43C)[C@@H]2C1`, the EC50 came to 6.8 µM.

Turning to `COc1ccc(/C=C/C(C)=O)cc1OC(=O)[C@@]1(C)CC[C@]2(C)CC[C@]3(C)C(=CC(=O)[C@@H]4[C@@]5(C)CC[C@H](O)C(C)(C)[C@@H]5CC[C@]43C)[C@@H]2C1`, the EC50 worked out at 6.5 µM.

As for `COc1cc(/C=C/C(=O)c2ccccc2)ccc1OC(=O)[C@@]1(C)CC[C@]2(C)CC[C@]3(C)C(=CC(=O)[C@@H]4[C@@]5(C)CC[C@H](O)C(C)(C)[C@@H]5CC[C@]43C)[C@@H]2C1`, the EC50 is more than 14 µM.

For `COc1cc(/C=C/C(C)=O)ccc1O` [DEHYDROZINGERONE], the EC50 turned out to be 51 µM.

System in another experiment: not listed separately
The experiment is described as follows: (§2) Cytotoxicity against human KB-VIN cells. The experiment is classed as functional. As to conditions: KBVIN, read-out: ED50 (the source's name). The method in brief: as §1
For `CCOc1cccc(/C=C/C(C)=O)c1OC(=O)[C@@]1(C)CC[C@]2(C)CC[C@]3(C)C(=CC(=O)[C@@H]4[C@@]5(C)CC[C@H](O)C(C)(C)[C@@H]5CC[C@]43C)[C@@H]2C1`, the EC50 worked out at 13.2 µM.

Take `COc1ccc(/C=C/C(C)=O)cc1OC(=O)[C@@]1(C)CC[C@]2(C)CC[C@]3(C)C(=CC(=O)[C@@H]4[C@@]5(C)CC[C@H](O)C(C)(C)[C@@H]5CC[C@]43C)[C@@H]2C1`: the EC50 was found to be 1.9 µM.

A further experiment has as its system KB-VIN. The experiment is described as §2. It is filed as functional.
Settings: not given
The method in brief:
as §1
For `COc1cc(/C=C/C(=O)c2ccccc2)ccc1OC(=O)[C@@]1(C)CC[C@]2(C)CC[C@]3(C)C(=CC(=O)[C@@H]4[C@@]5(C)CC[C@H](O)C(C)(C)[C@@H]5CC[C@]43C)[C@@H]2C1`, the outcome was inactive.

As to `COc1cc(/C=C/C(C)=O)ccc1O` [DEHYDROZINGERONE], the result was inactive.

A further experiment relates to KB. The experiment is described as follows: Cytotoxicity against human KB cells by sulforhodamine B assay.
Settings: not given
The experiment is classed as functional. The method in brief: as §1
In the case of `COc1cc(/C=C/C(C)=O)ccc1O` [DEHYDROZINGERONE], the result was inactive.

In the next experiment the test system is ZR-75-1. Kind of experiment: Cytotoxicity against human ZR751 cells. The experiment is classed as functional.
Settings: not given
A digest of the protocol: as §1
On to `COc1cc(/C=C/C(=O)c2ccccc2)ccc1OC(=O)[C@@]1(C)CC[C@]2(C)CC[C@]3(C)C(=CC(=O)[C@@H]4[C@@]5(C)CC[C@H](O)C(C)(C)[C@@H]5CC[C@]43C)[C@@H]2C1`, for which the result was inactive.

Still in this experiment, the particulars now being: read-out: ED50 (the source's name).
As for `CCOc1cccc(/C=C/C(C)=O)c1OC(=O)[C@@]1(C)CC[C@]2(C)CC[C@]3(C)C(=CC(=O)[C@@H]4[C@@]5(C)CC[C@H](O)C(C)(C)[C@@H]5CC[C@]43C)[C@@H]2C1`, the EC50 came to 8.8 µM.

Regarding `COc1ccc(/C=C/C(C)=O)cc1OC(=O)[C@@]1(C)CC[C@]2(C)CC[C@]3(C)C(=CC(=O)[C@@H]4[C@@]5(C)CC[C@H](O)C(C)(C)[C@@H]5CC[C@]43C)[C@@H]2C1`, the EC50 was 1.9 µM.

On to `COc1cc(/C=C/C(C)=O)ccc1O` [DEHYDROZINGERONE], for which the EC50 is more than 52 µM.

The next experiment concerns PC-3. Kind of experiment: Cytotoxicity against human PC3 cells. The experiment is classed as functional. As to conditions: read-out: ED50 (the source's name). The method in brief:
as §1
As to `CCOc1cccc(/C=C/C(C)=O)c1OC(=O)[C@@]1(C)CC[C@]2(C)CC[C@]3(C)C(=CC(=O)[C@@H]4[C@@]5(C)CC[C@H](O)C(C)(C)[C@@H]5CC[C@]43C)[C@@H]2C1`, the EC50 stood at 3.5 µM.

With `COc1ccc(/C=C/C(C)=O)cc1OC(=O)[C@@]1(C)CC[C@]2(C)CC[C@]3(C)C(=CC(=O)[C@@H]4[C@@]5(C)CC[C@H](O)C(C)(C)[C@@H]5CC[C@]43C)[C@@H]2C1`, the EC50 turned out to be 2.8 µM.

As to `COc1cc(/C=C/C(=O)c2ccccc2)ccc1OC(=O)[C@@]1(C)CC[C@]2(C)CC[C@]3(C)C(=CC(=O)[C@@H]4[C@@]5(C)CC[C@H](O)C(C)(C)[C@@H]5CC[C@]43C)[C@@H]2C1`, the EC50 is more than 14 µM.

`COc1cc(/C=C/C(C)=O)ccc1O` [DEHYDROZINGERONE]: the EC50 is more than 52 µM.
